biological target: T1, Inosine-5'-monophosphate dehydrogenase 2 (Homo sapiens, UniProt P12268); experiment: First order rate constant for inactivation of human Inosine-5'-monophosphate dehydrogenase 2
In short: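 Human type II IMPDH (2 µM) incubated at 23 °C with 20 µM compound (10-fold excess) in 0.1 M potassium phosphate pH 7.9, 0.5 M KCl, 3 mM EDTA, 10 mM DTT and 100 µg/mL BSA. Aliquots taken over time are assayed with 200 µM IMP and 400 µM NAD (8× Km). k_inact comes from a nonlinear first-order fit of remaining activity versus incubation time.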

Row | SMILES | k obs [s⁻¹]
1 | C=Cc1nc(O)c2ncn(C3O[C@@H](COP(=O)(O)O)[C@H](O)[C@@H]3O)c2n1 (stereo partly drawn) | 0.0144
2 | O=P(O)(O)OC[C@@H]1OC(n2cnc3c(O)nc(CCl)nc32)[C@@H](O)[C@H]1O (stereo partly drawn) | 0.0528
3 | O=P(O)(O)OC[C@@H]1OC(n2cnc3c(O)nc(CF)nc32)[C@@H](O)[C@H]1O (stereo partly drawn) | 0.0164

biological target: T1, Inosine-5'-monophosphate dehydrogenase 2; experiment: Concentration required for 50% inhibition of human Inosine-5'-monophosphate dehydrogenase 2 using Spectrophotometric assay
In short: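 Human type II IMPDH, 25 nM final, added to start the reaction. Mix holds 50 µM IMP, 100 µM NAD and varying inhibitor in 0.1 M potassium phosphate pH 7.4, 0.1 M KCl, 3 mM EDTA, 1 mM DTT and 100 µg/mL BSA. NADH formation is followed by absorbance at 340 nm in 1 cm cells. Fractional activity relative to the uninhibited rate is taken against inhibitor concentration.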

Row | IC50 [µM] | SMILES
4 | 1.32 | O=c1[nH]c(CCl)nc2c1ncn2C1O[C@@H](COP(=O)(O)O)[C@H](O)[C@@H]1O (stereo partly drawn)
5 | 132 | O=c1[nH]c(CO)nc2c1ncn2C1O[C@@H](COP(=O)(O)O)[C@H](O)[C@@H]1O (stereo partly drawn)
6 | 1.2 | O=c1[nH]c(CF)nc2c1ncn2C1O[C@@H](COP(=O)(O)O)[C@H](O)[C@@H]1O (stereo partly drawn)
7 | 1 | C=Cc1nc2c(ncn2C2O[C@@H](COP(=O)(O)O)[C@H](O)[C@@H]2O)c(=O)[nH]1 (stereo partly drawn)

More lines, now with the values behind:

Row | SMILES | IC50 [µM]
8 | O=P(O)(O)OC[C@@H]1OC(n2cnc3c(O)nc(C(F)F)nc32)[C@@H](O)[C@H]1O (stereo partly drawn) | > 1000
9 | O=P(O)(O)OC[C@@H]1OC(n2cnc3c(O)nc(CCc4ccccc4)nc32)[C@@H](O)[C@H]1O (stereo partly drawn) | 460
10 | O=P(O)(O)OC[C@@H]1OC(n2cnc3c(O)nc(C(F)(F)F)nc32)[C@@H](O)[C@H]1O (stereo partly drawn) | > 1000
11 | O=P(O)(O)OC[C@@H]1OC(n2cnc3c(O)nc(/C=C/c4ccccc4)nc32)[C@@H](O)[C@H]1O (stereo partly drawn) | 37
12 | O=P(O)(O)OC[C@@H]1OC(n2cnc3c(O)nc(C(O)O)nc32)[C@@H](O)[C@H]1O (stereo partly drawn) | 0.44
13 | Cc1nc(O)c2ncn(C3O[C@@H](COP(=O)(O)O)[C@H](O)[C@@H]3O)c2n1 (stereo partly drawn) | > 1000

— ChEMBL document CHEMBL1130017, “Rationally designed inhibitors of inosine monophosphate dehydrogenase” (J Med Chem, 1997)
